The values that follow come from ChEMBL document CHEMBL4382237, “Design, Synthesis, and Biological Evaluation of 2-Nitroimidazopyrazin-one/-es with Antitubercular and Antiparasitic Activity” (J Med Chem, 2018).

Converted amounts (≈) assume the structure as drawn.

Series [1] relates to Trypanosoma brucei brucei. Briefly: Antiparasitic activity against bloodstream form of Trypanosoma brucei brucei strain 427 after 48 hrs by resazurin dye-based assay. It is filed as functional, organism-based. The note with it: strain 427, 48 h. In general terms: The colour change of resazurin is a common sign of viable cells or microbes.
Series [2] concerns Candida albicans. In words: Antifungal activity against Candida albicans ATCC 90028 by broth microdilution assay. It is filed as functional. The procedure, abridged: (§1)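 Broth microdilution run essentially per an earlier report. MIC taken as the lowest concentration with no visible growth. Replicates typically agreed within one 2-fold dilution. The median MIC is reported, with a range where the median fell between two tested concentrations.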
For orientation: In broth dilution the organism is exposed to a series of concentrations in liquid medium.

Series [3] concerns Mycobacterium tuberculosis. Briefly: Antibacterial activity against Mycobacterium tuberculosis H37Rv after 5 days under normoxic condition by resazurin dye-based fluorescence assay. It is filed as functional, organism-based. The essentials: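 H37Rv grown in 7H9/ADC/glycerol/Tyloxapol to mid-exponential phase, diluted to OD600 0.001 (~2 x 10^4 CFU/mL) in 7H9S with serially diluted compound. Incubated 5 days at 37 °C, then resazurin and Tween-80 added. Fluorescence (ex 530/em 590 nm) read after 24 h, normalised to no-drug and no-bacteria wells.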

Series [4] concerns HepG2. Briefly: Cytotoxicity against human HepG2 cells after 24 hrs by resazurin dye-based fluorescence assay. It is filed as cell-based. The note with it: hepg2, 24 h. The essentials: (§2)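 HEK293 (3000/well) and HepG2 (5000/well) were grown 24 h in DMEM with 10% FBS at 37 °C, 5% CO2. Cells were then exposed 24 h to a dilution series up to 100 µM (0.5% DMSO). 5 µM resazurin was added for 2 h, read at ex 560/em 590. 1% Triton X-100 served as lysis control. CC50 was derived from the curves.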

For series [5], the system named is Mycobacterium tuberculosis. Briefly: Antibacterial activity against non-replicating Mycobacterium tuberculosis H37Rv after 5 days under hypoxic condition by resazurin dye-based fluorescence assay. The format is functional. The note with it: 120 h. The procedure, abridged:
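Same H37Rv inoculum (OD600 0.001, ~2 x 10^4 CFU/mL) in 7H9S with serially diluted compound. Plates held 5 days at 0.1% oxygen, then resazurin plus Tween-80 added.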

Series [6] concerns Klebsiella pneumoniae. In words: Antibacterial activity against Klebsiella pneumoniae 700603 by broth microdilution assay. The format is functional. The essentials:
as §1

Series [7] concerns Acinetobacter baumannii. In words: Antibacterial activity against Acinetobacter baumannii ATCC 19606 by broth microdilution assay. The format is functional. As to conditions: ATCC 19606 = CIP 70.34 = JCM 6841. The procedure, abridged: as §1
The test system of series [8] is Staphylococcus aureus. In words: Antibacterial activity against methicillin-resistant Staphylococcus aureus ATCC […] by broth microdilution assay. The format is functional.
The test system of series [9] is Cryptococcus neoformans. In words: Antifungal activity against Cryptococcus neoformans H99 ATCC […] broth microdilution assay. It is filed as functional. As to conditions: var. grubii H99 ATCC 208821. The essentials:
as §1

Series [10] concerns Escherichia coli. In words: Antibacterial activity against Escherichia coli ATCC 25922 by broth microdilution assay. It is filed as functional. The procedure, abridged: as §1
Series [11] has as its system HEK293. In words: Cytotoxicity against HEK293 cells after 24 hrs by resazurin dye-based fluorescence assay. It is filed as cell-based. As to conditions: human, hek293, 24 h. The procedure, abridged: as §2
The subject of series [12] is Giardia intestinalis. Briefly: Antiparasitic activity against Giardia lamblia WB trophozoites after 24 to 48 hrs by CellTiter-Glo luminescent cell viability assay. The note with it: Giardia duodenalis.
Series [13] concerns Pseudomonas aeruginosa. In words: Antibacterial activity against Pseudomonas aeruginosa ATCC 27853 by broth microdilution assay. The format is functional. The essentials: as §1
For series [14], the system named is Entamoeba histolytica. In words: Antiparasitic activity against Entamoeba histolytica HM-1:IMSS trophozoites after 24 to 48 hrs by CellTiter-Glo luminescent cell viability assay. The format is functional, organism-based. The essentials:
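Axenic trophozoites were kept in TYI-S-33 with penicillin (100 U/mL) and streptomycin (100 µg/mL) and harvested in log phase. 5000 parasites per well were exposed to a final 8-point two-fold series of 0.39–50 µM, from 10 mM DMSO stocks. Plates were incubated 24–48 h at 37 °C under anaerobic conditions. ATP luminescence viability was read in triplicate. Percent inhibition is given at the highest concentration tested.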
On the technique in general: In ATP-based viability assays light output follows the ATP content of the culture.

Series [15] is described as follows: Metabolic stability in human liver microsomes assessed as parent compound remaining at 3 uM after 2 hrs by LC-MS/MS analysis.
The nature of series [16]: Metabolic stability in CD-1 mouse liver microsomes assessed as parent compound remaining at 3 uM after 2 hrs by LC-MS/MS analysis.
A short description of series [17]: Metabolic stability in CD-1 mouse plasma assessed as parent compound remaining at 3 uM after 2 hrs by LC-MS/MS analysis.
Series [18] is described as follows: Metabolic stability in human plasma assessed as parent compound remaining at 3 uM after 2 hrs by LC-MS/MS analysis.

`NC(=O)Cn1ccn2cc([N+](=O)[O-])nc2c1=O`: the IC50 in series [1] (read-out: IC50) is above 40 µM; in series [1] (read-out: pIC50 (converted)), above 39.8 µM; in [12], above 50 µM; in series [12] (read-out: pIC50 (converted)) it was above 50.1 µM. For the same molecule, the MIC in [2], in series [3], in series [5], in series [6], in [7] and in [8] was above 32 µg/mL each time. The MIC in series [9], in [10] and in series [13] was above 32 µg/mL each time. Further, the CC50 in series [4] and in [11] was above 100 µM throughout.

Regarding `O=c1c2nc([N+](=O)[O-])cn2ccn1C1CCCCC1`, the IC50 is 1.4 µM in series [1] (read-out: IC50), 1.26 µM in series [1] (read-out: pIC50 (converted)), 5.2 µM in series [12] and 5.01 µM in series [12] (read-out: pIC50 (converted)). The MIC in [2], in series [3], in [5], in [6], in [7] and in series [8] was above 32 µg/mL throughout. For the same molecule, the MIC in [9], in series [10] and in [13] was above 32 µg/mL throughout.

For `Cc1c(C)n2cc([N+](=O)[O-])nc2c(=O)n1Cc1cccc(OC(F)(F)F)c1`, the IC50 in series [1] (read-out: IC50) is 0.4 µM; in series [1] (read-out: pIC50 (converted)), 0.398 µM; in series [12], 1.7 µM; in series [12] (read-out: pIC50 (converted)), 1.58 µM; in series [14] (read-out: IC50), 15 µM; in series [14] (read-out: pIC50 (converted)) it was 15.8 µM. Further, the MIC (as a rule, the lowest concentration found to suppress growth) in series [3] was 1 µg/mL (≈ 2.62 µM); in series [5], 16 to 32 µg/mL (≈ 41.9 to 83.7 µM). Moreover, the values for the CC50 in [4] and in [11] were 26 to 80 µM and 50.6 to 74.5 µM, respectively.

`O=[N+]([O-])c1cn2ccnc(OCCc3ccc(OC(F)(F)F)cc3)c2n1`: the MIC in series [2], in [3], in series [5], in series [6], in series [7] and in series [8] was above 32 µg/mL in each case. The minimal inhibitory concentration (MIC) in [9], in series [10] and in [13] was above 32 µg/mL throughout. The CC50 in series [4] and in [11] was above 100 µM each time. The IC50 is 5.2 µM in series [12], 5.01 µM in series [12] (read-out: pIC50 (converted)) and 7.8 µM in series [14] (read-out: IC50).

Turning to `O=c1c2nc([N+](=O)[O-])cn2ccn1CCN1CCOCC1`, the MIC in [2], in series [3], in series [5], in [6], in [7] and in series [8] was above 32 µg/mL in each case. Further, the MIC in series [9], in series [10] and in series [13] was above 32 µg/mL in each case. In addition, the CC50 in series [4] and in [11] was above 100 µM in each case.

On to `O=c1c2nc([N+](=O)[O-])cn2cc(-c2ccccc2)n1CCO`, for which the CC50 in series [4] and in series [11] was above 75 µM throughout. This molecule returned an MIC in series [5] above 32 µg/mL. For the same molecule, the IC50 in series [12] was 38 µM; in [12] (read-out: pIC50 (converted)), 39.8 µM; in series [14] (read-out: IC50), above 50 µM; in [14] (read-out: pIC50 (converted)), above 50.1 µM.

In the case of `O=c1c2nc([N+](=O)[O-])cn2ccn1Cc1ccccc1OC(F)(F)F`, the IC50 was 6 µM in series [1] (read-out: IC50), 6.31 µM in series [1] (read-out: pIC50 (converted)), 8.2 µM in series [12] and 7.94 µM in series [12] (read-out: pIC50 (converted)). The MIC in series [2] was above 32 µg/mL; in series [3] it was 1 µg/mL (≈ 2.82 µM); in [5] it was 8 µg/mL (≈ 22.6 µM); in series [6], above 32 µg/mL; in series [7], above 32 µg/mL; in [8], above 32 µg/mL. The MIC in [9], in series [10] and in series [13] was above 32 µg/mL in each case. In addition, the CC50 in series [4] and in [11] was above 100 µM throughout. The Stability in series [15] and in series [16] was above 99% in each case.

For the molecule `O=[N+]([O-])c1cn2ccnc(OCc3ccccc3OC(F)(F)F)c2n1`, the IC50 in series [1] (read-out: IC50) is above 40 µM; in series [1] (read-out: pIC50 (converted)) it was above 39.8 µM; in [12], 12 µM; in series [12] (read-out: pIC50 (converted)), 12.6 µM. Also, the MIC in series [2], in [3], in series [5], in [6], in series [7] and in [8] was above 32 µg/mL throughout. The MIC in [9], in series [10] and in series [13] was above 32 µg/mL each time. Moreover, the CC50 in series [4] and in series [11] was above 100 µM throughout. Moreover, the results for the Stability in series [15] and in [16] were 51% and below 0.5%, respectively.

For `CC(=O)OCCn1ccn2cc([N+](=O)[O-])nc2c1=O`, the MIC in [2], in series [6], in series [7], in series [8], in [9] and in [10] was above 32 µg/mL in each case. In addition, in [13], the MIC was above 32 µg/mL.

Regarding `O=C(Cn1ccn2cc([N+](=O)[O-])nc2c1=O)N1CCOCC1`, the IC50 in [1] (read-out: IC50) is 4.1 µM; in series [1] (read-out: pIC50 (converted)), 3.98 µM; in series [12] it was above 50 µM; in series [12] (read-out: pIC50 (converted)), above 50.1 µM. The MIC in series [2], in series [3], in [5], in series [6], in series [7] and in series [8] was above 32 µg/mL in each case. For the same molecule, the MIC in series [9], in [10] and in series [13] was above 32 µg/mL each time. Besides, the CC50 in series [4] and in series [11] was above 100 µM each time.

As for `O=c1c2nc([N+](=O)[O-])cn2ccn1Cc1ccc(F)cc1F`, the IC50 in series [1] (read-out: IC50) is above 40 µM; in [1] (read-out: pIC50 (converted)), above 39.8 µM; in series [12], above 50 µM; in [12] (read-out: pIC50 (converted)), above 50.1 µM. In addition, the MIC in [2] is above 32 µg/mL; in series [3], 16 to 32 µg/mL; in series [5] it was above 32 µg/mL; in [6], above 32 µg/mL; in series [7] it was above 32 µg/mL; in series [8] it was above 32 µg/mL. In addition, the MIC in series [9], in series [10] and in series [13] was above 32 µg/mL in each case. Further, the CC50 in [4] and in series [11] was above 100 µM in each case.

Regarding `Cc1nc(OCc2ccc(OC(F)(F)F)cc2)c2nc([N+](=O)[O-])cn2c1C`, the IC50 is 10 µM in [1] (read-out: IC50); 10 µM in [1] (read-out: pIC50 (converted)); 8.6 µM in [12]; 7.94 µM in series [12] (read-out: pIC50 (converted)); 17 µM in series [14] (read-out: IC50); 15.8 µM in series [14] (read-out: pIC50 (converted)). The MIC in series [3] and in series [5] was above 32 µg/mL each time. Besides, the Stability in [17] is recorded as above 99%; in series [15] it was 44%; in [16], below 0.5%; in series [18], above 99%.

Turning to `O=c1c2nc([N+](=O)[O-])cn2ccn1CCO`, the MIC in series [2], in series [6], in series [7], in [8], in series [9] and in series [10] was above 32 µg/mL in each case. In series [13], the MIC was above 32 µg/mL. The IC50 in series [12] is above 50 µM; in [12] (read-out: pIC50 (converted)), above 50.1 µM.

Consider `CC1CC(OC(=O)C(O)c2ccccc2)CC(C)(C)N1C` (stereo not drawn) [EUCATROPINE], for which the Stability in [18] is 21%.
